Screens: PubChem BioAssay, several laboratories
Rows were chosen to be rich in hits. Some 2.6% of all compounds tested hit in one or more screens of this group.
SENP8 block-1 – blocks human SENP8 cleavage of Nedd8 substrate; recombinant SENP8, Nedd8 substrate fluorescence; inhibition, % at 20 µM; hit rate 0.64% among 360,000; in the data active = inhibition mostly above about 40%, no sharp cut-off; inactive = mostly below about 27%
Target sequence (Q96LD8 whole entry, looked up): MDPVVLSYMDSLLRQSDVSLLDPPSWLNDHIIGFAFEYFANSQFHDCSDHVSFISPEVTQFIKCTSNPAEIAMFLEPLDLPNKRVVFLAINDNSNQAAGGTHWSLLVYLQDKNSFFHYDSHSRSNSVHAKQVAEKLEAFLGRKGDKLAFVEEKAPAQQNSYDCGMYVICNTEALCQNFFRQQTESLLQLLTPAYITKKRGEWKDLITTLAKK
SENP1 FRET inh – inhibitors of human SENP1 SUMO protease catalytic domain; recombinant SENP1 catalytic domain, CyPet-SUMO1-YPet FRET cleavage; hit rate 0.21% among 360,000; inhibition, % at 10 µM; AID 624204; Q9P0U3;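 active = inhibition at least 30% at 10 µM, raw YFP signal under a set limit, fluorescence ratio 0.5 to 1.5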;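 note: 0% = enzyme with DMSO and 100% = no enzyme wells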
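Assay system – human recombinant His6-tagged SENP1 catalytic domain enzyme · Input – SENP1 enzyme, 20 pM final · Buffer or medium – Tris pH 8 buffer plus EDTA, NaCl, BME, BSA, NP40, catalase · Schedule – 50 min reaction at room temperature · Technique – FRET read of cyan and yellow fluorescence · Control set – no-enzyme wells low, DMSO-plus-enzyme wells high control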
SENP8 block-2 – inhibitors of human SENP8 protease; purified SENP8, Z-RLRGG-aminoluciferin cleavage, luminescence; inhibition, % at 10 µM; hit rate 1.2% among 330,000; AID 2540; in the data active = inhibition above about 50%
SENP7 block – SENP7 protease inhibition. inhibition, % at 5 µM. Q9BQF6. hit rate 1.5% among 330,000. recombinant SENP7, Z-RLRGG-aminoluciferin luminescence, 40 min. AID 434973;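 active = inhibition above about 50% at the single test dose, limit read from the data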;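 note: plate controls were DMSO with enzyme for no effect and no enzyme buffer wells for full effect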
Platelet DG rel – platelet dense granule release activity; human platelet-rich plasma, SFLLRN dense granule ATP release, luminescence; inhibition, %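 (compounds screened at 7.5 µM in platelet-rich plasma)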; hit rate 0.22% among 300,000; AID 1663;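 active = mean replicate score, as percent of positive control, at or above 50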
SENP6 inh – inhibitors of human SENP6 protease | inhibition, % at 10 µM | Recombinant SENP6 catalytic domain, aminoluciferin luminescence | Q9GZR1 | hit rate 1.8% among 330,000;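 active = inhibition above about 50% at the single tested dose, limit read from the data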;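 note: plate controls were DMSO wells with enzyme for no effect and DMSO wells lacking enzyme for full effect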
SENP8 conf – confirmation of human SENP8 protease inhibitors | inhibition, % at 12.5 µM | AID 488912 | hit rate 40% among 6,200 | shares compounds with SENP7 block | Recombinant SENP8, Z-RLRGG-aminoluciferin luminescence, 60 min;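 active = mean inhibition across replicates above about 50%, limit read from the data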
SENP6 conf – confirmation of human SENP6 protease inhibitors; shares compounds with SENP7 block; recombinant SENP6, Z-RLRGG-aminoluciferin luminescence; inhibition, % at 12.5 µM; hit rate 58% among 6,200
SENP7 confirm – confirmation of human SENP7 protease inhibitors. shares compounds with SENP7 block. recombinant SENP7, Z-RLRGG-aminoluciferin luminescence, 40 min. inhibition, % at 12.5 µM. hit rate 69% among 6,200. AID 488917
Casp3 SENP sel – inhibits human caspase-3 in SENP selectivity test. inhibition, % at 12.5 µM. hit rate 60% among 6,200. purified caspase-3, Z-DEVD-aminoluciferin luminescence, 60 min. AID 488918. shares compounds with SENP7 block;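 active = mean inhibition above about 50%, limit read from the data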;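 note: plate controls were enzyme with DMSO for no effect and wells without caspase-3 for full effect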
Target sequence (P42574 28-227 limits assumed): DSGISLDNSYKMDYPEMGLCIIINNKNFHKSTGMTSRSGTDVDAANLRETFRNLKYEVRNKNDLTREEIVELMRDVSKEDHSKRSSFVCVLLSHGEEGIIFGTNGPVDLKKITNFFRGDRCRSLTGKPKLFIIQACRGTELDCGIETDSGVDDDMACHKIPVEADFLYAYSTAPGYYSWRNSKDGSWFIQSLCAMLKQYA
SENP luc ctr – interferes with luciferase luminescence in SENP counter-screen. shares compounds with SENP7 block. hit rate 39% among 6,200. inhibition, % at 12.5 µM. AID 488919. Pre-incubated SENP8/Z-RLRGG-aminoluciferin, luciferase luminescence interference;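 active = mean inhibition above about 50% when retested at one dose, limit read from the data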;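 note: plate controls were DMSO wells with completed reaction for no effect and substrate without enzyme for full effect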
An asterisk follows results filed as active; . = no result shown.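 Rule for the calls, unless noted: active = mean inhibition above about 50% in the one-dose retest (limit read from the data); inactive = the rest.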

SMILES	SENP8 block-1	SENP1 FRET inh	SENP8 block-2	SENP7 block	Platelet DG rel	SENP6 inh	SENP8 conf	SENP6 conf	SENP7 confirm	Casp3 SENP sel	SENP luc ctr
O=C(N/N=C/c1ccc(O)c([N+](=O)[O-])c1)c1ccncc1	31	5	20	49	38	57*	38	26	66*	79*	15
Cc1ccc(/C=N/N=C/c2ccc(C)cc2)cc1	14	1	-13	39	-3	1	.	.	.	.	.
Nc1cccc(-c2nc3ccc(C(=O)c4ccccc4)cc3[nH]2)c1	-24	0	71*	81*	14	85*	80*	76*	93*	63*	83*
CCN(C(=S)Nc1cccnc1)c1cccc2ccccc12	-376	-2	51*	54*	-6	87*	-8	-4	-1	-1	-5
CCN1CCC2(CC1)N=C(c1ccc(F)cc1)C(=S)N2C(=O)c1ccc(C(C)(C)C)cc1	19	2	2	5	1	-11	.	.	.	.	.
C/C(=N\OC(=O)NC(C)C)c1sc(-c2ccc(Cl)cc2)nc1C	-27	1	11	59*	4	35	53*	60*	84*	74*	51*
CCc1ccc(NC(=O)Nc2ccon2)cc1	21	0	19	52*	9	23	42	35	70*	52*	44
N/C(=N\OC(=O)c1ccc(Cl)c(Cl)c1)c1ccccn1	4	-2	68*	95*	12	85*	36	47	65*	82*	59*
Cc1cc(/C(N)=N/OC(=O)c2ccc(Cl)cc2)no1	31	8	80*	94*	11	85*	24	86*	97*	92*	21
Cc1ccc(Nc2nc(-c3c(C)n(C)n(-c4ccccc4)c3=O)c(C)s2)cc1	-7	-1	-1	7	1	1	.	.	.	.	.
O=C(Nc1ccc2c(c1)OCCO2)Nc1ccc2c(c1)OCO2	4	1	53*	72*	10	71*	65*	64*	86*	72*	9
O=C1c2ccccc2C(=O)c2c1ccc(O)c2O	29	-2	.	.	.	.	.	.	.	.	.
O=C1c2ccccc2-c2nc3ccccc3cc21	14	-2	86*	90*	10	91*	0	88*	99*	86*	70*
Cc1ccc(-n2cc(C(=O)c3ccccc3O)cn2)cc1	-12	2	92*	97*	7	91*	37	97*	101*	92*	49
COc1ccc(-n2sc3ccc(F)cc3c2=O)cc1	21	0	91*	79*	.	91*	96*	95*	102*	96*	92*
Cc1cc(S(=O)(=O)N2CCCC(C)C2)ccc1-n1cnnn1 (centres undefined)	7	1	-6	-9	9	-6	.	.	.	.	.
O=C(Nc1ccc2[nH]c(=S)sc2c1)Nc1ccccc1F	-6	-20	95*	99*	18	97*	99*	100*	104*	98*	90*
COc1ccc(NC(=O)c2ccc(C)cc2)cc1	30	0	27	41	-1	63*	35	31	71*	68*	14
C/C(=N\NC(=O)c1ccc(O)cc1)c1cc2ccccc2o1	-10	1	-7	-5	-7	-10	.	.	.	.	.
Fc1ccccc1CCNc1c2c(nc3ncnn13)CCCC2	15	-2	-7	0	-1	1	.	.	.	.	.
